Results taken from the RNAGym collection of RNA variant scans (doi:10.1126/science.aae0568).
Variants at the floor of the assay were thinned out.

B1: tRNA (parent)
chain: GUUCCGUUGGCGUAAUGGUAACGCGUCUCCCUCCUAAGGAGAAGACUGCGGGUUCGAGUCCCGUACGGAACG

Variants of: B1
Assay: yeast fitness relative to wild type (ratio to wild type); higher = fitter; tRNA-Arg(CCU), competitive growth, 37 C, YPD
How it was run: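 Genotype frequency changes were the basis for Darwinian fitness relative to wild type. The frequencies came from 100-nucleotide paired-end sequencing of gene amplicons from the start population and each end population of pooled yeast strains with tRNA-Arg(CCU) gene variants at the native locus. Competition ran in YPD at 37°C for 24 hours in six replicates, genotypes needed ≥ 100 starting reads, and estimates < 0.5 were set to 0.5.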
Variant U7G G39A C66U A69U has a yeast fitness of at most 0.5.
For U8A U32G A37G, the yeast fitness was at most 0.5.
U8A C24A U28C C61U U64A A69G gave a yeast fitness of at most 0.5.
Work on U8C G39C G68A yielded a yeast fitness of at most 0.5.
In the case of U8C G17A C46A A65G, the yeast fitness is reported as at most 0.5.
Variant U7G C27G U28G has a yeast fitness of 0.531.
In the case of U8C C46U G51C, the yeast fitness is reported as at most 0.5.
U8G C30U A45G C60A C66U gave a yeast fitness of at most 0.5.
U8C C55G gave a yeast fitness of 0.671.
In the case of U8C C55U, the yeast fitness is reported as 0.754.
U8C C49G C62A showed a yeast fitness of at most 0.5.
Work on U7G C24U A45G yielded a yeast fitness of 0.601.
U7G C62U showed a yeast fitness of 0.893.
With G9A A15C G58C the yeast fitness was 0.581.
U8A C34G A65U C66A gave a yeast fitness of at most 0.5.
In the case of U8C U26G C30U A40G, the yeast fitness is reported as at most 0.5.
Variant U8G A20G A37G A43G A70U has a yeast fitness of at most 0.5.
For U7G C11U G12C C33U G58C, the yeast fitness was at most 0.5.
Work on U8A G23A C30G U59A A70C yielded a yeast fitness of at most 0.5.
In the case of U8C A14G G56C, the yeast fitness is reported as at most 0.5.
Work on U8A C22G C46G C66U yielded a yeast fitness of 0.567.
For U8G G50C, the yeast fitness was at most 0.5.
With U8G G10C A40C the yeast fitness was at most 0.5.
U7G C27U showed a yeast fitness of 0.792.
With U8A A14G C49G the yeast fitness was 0.538.
Variant U8C A45C has a yeast fitness of 0.802.
In the case of U8C G50A A70U, the yeast fitness is reported as 0.736.
Work on U8A A20C U35A G38C A69U yielded a yeast fitness of 0.597.
U8G C49U showed a yeast fitness of 0.668.
U7G G23A C29U A36U gave a yeast fitness of at most 0.5.
Work on U8A A20U A21U G25A A43U yielded a yeast fitness of 0.584.
U8A C24G G48C C49U U64A showed a yeast fitness of at most 0.5.
Variant U8A G12A A14C C31A G41C C49A G56A has a yeast fitness of 0.563.
In the case of U8A G68C, the yeast fitness is reported as 0.661.
In the case of U8A C34U G67A A69G, the yeast fitness is reported as 0.568.
In the case of U8C G12C C61A G67A, the yeast fitness is reported as at most 0.5.
U7G G39A C55U G68C gave a yeast fitness of 0.594.
In the case of U8A U53A, the yeast fitness is reported as at most 0.5.
For U8C C27G C29A, the yeast fitness was at most 0.5.
Work on U8A C29A A43G A57U yielded a yeast fitness of at most 0.5.
U8A A15U C29G G41A C49G A57G gave a yeast fitness of at most 0.5.
U7G G41A gave a yeast fitness of 0.776.
In the case of U8A G25A C29G A37C, the yeast fitness is reported as 0.646.
In the case of U8C A14U, the yeast fitness is reported as 0.805.
U8A U16G C30U C33G A37C A43G gave a yeast fitness of at most 0.5.
For U8A U28A C31G G44A G51C A65G, the yeast fitness was at most 0.5.
U7G C27G C30A C62G showed a yeast fitness of at most 0.5.
Work on U8A G48C yielded a yeast fitness of 0.761.
For U8C C34G G48C U59C C60A A65G, the yeast fitness was at most 0.5.
Work on U8A A36U C55G U59C yielded a yeast fitness of 0.579.
U8G G23C gave a yeast fitness of at most 0.5.
Variant U8G A20U A36G has a yeast fitness of 0.635.
In the case of U8A G9C U54A, the yeast fitness is reported as at most 0.5.
U8C G48A C55A G58C gave a yeast fitness of at most 0.5.
Variant U8C C24U A42U G52C has a yeast fitness of at most 0.5.
For U8A C34U, the yeast fitness was 0.508.
G9A A14C C22G U54C C66U showed a yeast fitness of at most 0.5.
U8A G10A G58C A69U showed a yeast fitness of at most 0.5.
U8A C31G A57C C61U gave a yeast fitness of 0.506.
With U8C A14C G18A C31U the yeast fitness was at most 0.5.
Variant U8A G10C C11U C24U A42C U47C G68C has a yeast fitness of at most 0.5.
With U8C G9A A20C A70U the yeast fitness was at most 0.5.
With U7G C11A C22G C30G the yeast fitness was at most 0.5.
U8C A36U G50C showed a yeast fitness of at most 0.5.
U8C G12C C62U gave a yeast fitness of 0.587.
In the case of U8A G18C C24A U32C G52C G56A, the yeast fitness is reported as at most 0.5.
For U7G G56A C62A, the yeast fitness was 0.572.
In the case of U8G C24G G41A A65G, the yeast fitness is reported as at most 0.5.
U8G C24U C29G C31A A45G C61U A65C G67A G68A showed a yeast fitness of at most 0.5.
With U7G U13C C31U the yeast fitness was 0.903.
With U8C G63C the yeast fitness was 0.778.
Work on U8C C22A A42U U54C C66G yielded a yeast fitness of at most 0.5.
Variant U7G U26C C49G has a yeast fitness of at most 0.5.
For G9A A14U A21C, the yeast fitness was 0.577.
Work on U8A C66A yielded a yeast fitness of 0.568.
With U8G C24G U47C C61G the yeast fitness was at most 0.5.
Variant U8C A14C C24G G68A has a yeast fitness of at most 0.5.
U8C C22A C33G G39C C46U C66U showed a yeast fitness of 0.536.
In the case of U8A A43U C55U, the yeast fitness is reported as 0.537.
U8A G18C C24A U32C A70U gave a yeast fitness of at most 0.5.
With U8G G10A C11G U19G A40G C55U C60U the yeast fitness was 0.511.
With U7G U28C G41C G58C the yeast fitness was at most 0.5.
U8C C49G showed a yeast fitness of 1.01.
With U8C G9A C22G U32G G51C U64A C66U A69C the yeast fitness was at most 0.5.
